# Compounds with a hit are over-represented: about 3.7% of the library has one in this group of screens.
# KCNQ1 act = human KCNQ1 channel potentiation or activation; P51787; 310,000 compounds, 0.35% hits; AID 2648; CHO-K1 KCNQ1, thallium flux FluxOR fluorescence; active compounds read high; B-score at 10 µM;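 active = fluorescence ratio B-score, a plate-corrected score, at least three library SD, with initial intensity B-score within 5 SD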
#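 Test system: CHO-K1 cells stably expressing KCNQ1 / Medium: assay buffer / Also added: depolarizing K+/Tl+ stimulus, K2SO4 and Tl2SO4 each 12.5 mM in 5x stock / Incubation: 90 min dye loading and 20 min compound exposure, both at room temperature / Signal: thallium influx via FluxOR fluorescence, kinetic imaging / Evaluation: B score of baseline-normalized fluorescence ratio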
# Kir21 inh = blocks the mouse Kir2.1 inward-rectifier potassium channel | AID 1672 | HEK293-Kir2.1, FluxOR thallium flux fluorescence; active compounds read low | 310,000 compounds, 0.85% hits | P35561 | B-score at 10 µM;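 active = fluorescence ratio B-score at or below minus 3 SD of library scores, with starting-brightness B-score within 2 SD, cut at about -4.2 in these data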;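 note: channel flux triggered by added potassium and thallium sulfate stimulus; B-score of peak minus minimum fluorescence over baseline after thallium stimulus; more negative B-score means stronger Kir2.1 block with less thallium influx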
# Target sequence (P35561 whole entry, looked up): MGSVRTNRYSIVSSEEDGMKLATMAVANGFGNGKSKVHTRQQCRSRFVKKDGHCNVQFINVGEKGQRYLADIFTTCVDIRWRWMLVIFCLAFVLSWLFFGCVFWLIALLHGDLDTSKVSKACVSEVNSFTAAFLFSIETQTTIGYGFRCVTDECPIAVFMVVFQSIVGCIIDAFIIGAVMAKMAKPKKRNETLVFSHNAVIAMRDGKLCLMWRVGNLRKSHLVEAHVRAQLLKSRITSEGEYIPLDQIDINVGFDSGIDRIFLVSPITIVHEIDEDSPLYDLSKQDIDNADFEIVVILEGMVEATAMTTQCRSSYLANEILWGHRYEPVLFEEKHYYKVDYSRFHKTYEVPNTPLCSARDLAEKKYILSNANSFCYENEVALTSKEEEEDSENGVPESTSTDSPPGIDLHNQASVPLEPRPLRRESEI
# KCNQ1 inh = human KCNQ1 channel inhibition; P51787; CHO-K1 KCNQ1, FluxOR thallium flux fluorescence; active compounds read high; B-score at 10 µM; 310,000 compounds, 1.3% hits;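 active = compounds whose thallium flux B-score, printed positive for inhibition, exceeds three library SD while starting fluorescence stays within three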;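 note: channel opened by potassium depolarization with thallium stimulus after 20 min compound exposure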
# KCNK9 block = blocks the human KCNK9 two-pore domain potassium channel | 310,000 compounds, 1.2% hits | HEK293 KCNK9, FluxOR thallium flux fluorescence; active compounds read low | B-score at 10 µM;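 active = ratio B-score over 3 SD below the library mean, with starting fluorescence within 5 SD of its mean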;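 note: negative B-score means less thallium flux so channel inhibition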
# hERG rescue = compounds protecting human hERG from proarrhythmic drug block. CHO-hERG, FluxOR thallium flux, dofetilide IC70 present. activation (rescue from dofetilide block), less the hit threshold, % at 10 µM. 310,000 compounds, 0.51% hits. AID 1511;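 active = activation above the mean of controls blocked by dofetilide plus 5 SD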;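 note: thallium influx through hERG after potassium depolarization seen as dye fluorescence rise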
# KCNK3 block = human KCNK3 channel inhibition, primary screen; O14649; CHO-KCNK3 thallium flux, FluxOR fluorescence; active compounds read low; B-score at 10 µM; 340,000 compounds, 0.84% hits; AID 602410;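 active = B-score under library mean minus 4 SD, starting fluorescence ratio at most library mean plus 5 SD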;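 note: more negative B-score means stronger inhibition of thallium flux through KCNK3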
# * = called active by the depositor; i = inactive; . = no result shown.
SMILES,KCNQ1 act,Kir21 inh,KCNQ1 inh,KCNK9 block,hERG rescue,KCNK3 block
COc1cc(C(=O)N/N=C/c2ccc(OC(=O)c3ccccc3Cl)c(OC)c2)ccc1O,i,0.1,6*,i,-18.0,i
COCCCNCCCCOc1ccc(Br)cc1Cl,i,-6.8*,i,i,-12.9,i
CCOCCCNC(=S)N1CCCN(c2nc3c(C)c(C)ccc3cc2C#N)CC1,i,-2.62,i,i,-12.8,i
CCCn1c(=O)c(C(=O)Nc2ncccc2C)c(O)c2ccccc21,i,0.15,i,i,-5.8,i
CCOc1ccc(C(=O)OCCN(CC)CC)cc1,i,0.05,i,i,-10.8,i
Cc1ccc(CN2CCC(c3nc4ccc(Cl)cc4[nH]3)CC2)cc1,i,-9.98*,i,i,-9.8,i
CCCCn1nc(C(=O)N[C@@H](CCSC)c2nc3ccccc3[nH]2)c2ccccc2c1=O,i,-0.74,i,-7.46*,-4.0,i
COc1ccc(S(=O)(=O)NN(C)c2ncc(C(F)(F)F)cc2Cl)cc1,i,-7.98*,i,i,-3.2,i
Cc1ccc(C)c(NC(=S)NNC(=O)c2csc3c2CCC(C)C3)c1 (configuration not stated),19*,-0.95,i,i,6.8*,i
CN(C#N)c1nc(Cl)nc(Nc2cccc(Cl)c2)n1,i,0.47,i,i,-8.2,i
CCOc1ccccc1NC(=O)c1ccccc1NC(=O)c1ccco1,i,1.44,i,i,-9.8,i
O=S(=O)(c1ccccc1)N1CCN(Cc2cccc(Br)c2)CC1,i,1.24,i,i,-5.9,i
Cc1c(N=Nc2c(-c3ccc([N+](=O)[O-])cc3)[nH]n(C(N)=S)c2=O)cccc1[N+](=O)[O-],.,.,.,.,.,i
COC(=O)C(C(=O)Nc1nc2ccccc2s1)C1CCCC1 (configuration not stated),i,1.36,i,i,-11.5,i
Cc1cc(C)cc(NS(=O)(=O)c2ccc(-c3cnc(C4CC4)o3)cc2)c1,7*,3.14,i,i,-13.5,i
CN1CCN(CC(O)(c2ccc(Cl)cc2)c2ccc(Cl)cc2)CC1,i,-8.84*,i,i,-17.1,i
N#CC1C=Cc2ccccc2N1C(=O)c1ccccc1 (configuration not stated),i,-0.95,i,-7.26*,-3.6,i
CCOC(=O)CN1C(=O)N[C@@H](c2cccc(F)c2)C(C(=O)OC)=C1C,i,-6.09*,i,i,-7.3,i
COc1ccc(-c2c(-c3cc(OC)cc(OC)c3)n(C)c3ccc(-c4ccc(S(N)(=O)=O)cc4)cc23)cc1,.,.,.,.,.,i
COc1cc(C(=O)c2ccccc2C(=O)O)c(OC)c2c1CCCC2,.,.,.,.,.,i
O=C(NCc1ccncc1)Nc1cccc(Cl)c1,i,1.04,i,i,-3.7,i
O=C/C(=C\Nc1ccc(C(=O)N2CCOCC2)cc1)c1nc2ccccc2o1,i,-0.02,i,i,-12.6,i
Cc1nn(Cc2ccc(C(=O)NC3CCCCC3)o2)c(C)c1Br,i,-0.59,6*,i,-16.3,i
CCOC(=O)CN(C(=O)COc1nc(-c2ccccc2)cc(C)c1C#N)c1ccccc1,i,-0.18,i,i,-9.7,i
Cc1cccc2sc(NS(=O)(=O)c3ccccc3)nc12,i,-2.47,6*,i,-2.0,i
COc1ccccc1C(CCN(Cc1ccccc1)C(C)=O)c1ccco1 (configuration not stated),i,-5.28*,i,i,-12.3,i

# High-throughput results deposited in PubChem by Johns Hopkins Ion Channel Center.
